{"source": "paper PMC7709506", "about": "(ESMO Open, 2020)", "key": {"UGT1A1": {"system": "UGT1A1", "conditions": "human liver microsomes; cited from earlier work"}, "[1]": {"system": "advanced or metastatic solid tumours", "experiment": "Preliminary antitumour activity", "assay_type": "in vivo, human"}, "[2]": {"experiment": "Plasma pharmacokinetics after single and multiple dosing", "assay_type": "in vivo, human", "conditions": "for Accumulation ratio, geometric mean (CV %): AUC0–last day 15 / day 1; for Mean (SD) metabolite to parent ratio: ORM-21444 AUC0–last / ODM-203 AUC0–last", "in_short": "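Oral once-daily test compound. Capsule single dose on day 1 after a low-phosphate light breakfast. In tablet cohorts, one capsule dose was followed a week later by continuous daily tablets from 200 mg. Plasma sampled on day 1 and day 8 or 15 predose and 0.1–24 h post-dose, plus predose from day 8. Cmax, Tmax and AUC0–last (linear trapezoidal) were log-transformed. Accumulation = day 15/day 1 AUC; metabolite ratio = metabolite/parent AUC.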"}}, "note": "pIC50: −log10 of the molar value."}
{"smiles": "Cn1cc(-c2ccc3c(c2)ncn3-c2cc(NS(=O)(=O)C3CC3)cc(-c3ccc(F)cc3F)c2)cn1", "note": "[ODM-203]", "values": [{"measurement": "pIC50", "setting": "UGT1A1", "result": 7.00}, {"measurement": "overall response rate", "setting": "[1]; RECIST, all evaluable (7/76 patients)", "result": 9.2, "unit": "%"}, {"measurement": "disease control rate", "setting": "[1]; all evaluable", "result": 57.9, "unit": "%"}, {"measurement": "median progression-free survival", "setting": "[1]; non-FGFR patients", "result": 12.4, "unit": "weeks"}, {"measurement": "disease control rate", "setting": "[1]; non-FGFR tumours", "result": 52.3, "unit": "%"}, {"measurement": "overall response rate", "setting": "[1]; non-FGFR tumours (3/44)", "result": 6.8, "unit": "%"}, {"measurement": "patients without disease progression at 16 weeks", "setting": "[1]; non-FGFR tumours (16/42)", "result": 38.1, "unit": "%"}, {"measurement": "patients without disease progression at 16 weeks", "setting": "[1]; overall (24/71)", "result": 33.8, "unit": "%"}, {"measurement": "median progression-free survival", "setting": "[1]; patients with FGFR aberration(s)", "result": 16.1, "unit": "weeks"}, {"measurement": "disease control rate", "setting": "[1]; tumours with FGFR aberrations", "result": 65.6, "unit": "%"}, {"measurement": "overall response rate", "setting": "[1]; tumours with FGFR aberrations (4/32)", "result": 12.5, "unit": "%"}, {"measurement": "patients without disease progression at 16 weeks", "setting": "[1]; tumours with FGFR aberrations (8/29)", "result": 27.6, "unit": "%"}, {"measurement": "interindividual variability of steady-state AUC (coefficient of variation)", "setting": "[2]; 400 mg tablet group at day 15", "result": 90, "unit": "%"}, {"measurement": "Accumulation ratio, geometric mean (CV %)", "setting": "[2]; tablet 200 mg (n=3)", "result": "2.3 (23)"}, {"measurement": "Accumulation ratio, geometric mean (CV %)", "setting": "[2]; tablet 300 mg (n=3)", "result": "2.3 (123)"}, {"measurement": "Accumulation ratio, geometric mean (CV %)", "setting": "[2]; tablet 400 mg (n=24)", "result": "5.5 (76)"}, {"measurement": "Mean (SD) metabolite to parent ratio", "setting": "[2]; tablet 200 mg, Day 1 (n=3)", "result": "0.043 (0.022)"}, {"measurement": "Mean (SD) metabolite to parent ratio", "setting": "[2]; tablet 200 mg, Day 15 (n=3)", "result": "0.085 (0.043)"}, {"measurement": "Mean (SD) metabolite to parent ratio", "setting": "[2]; tablet 300 mg, Day 1 (n=3)", "result": "0.061 (0.030)"}, {"measurement": "Mean (SD) metabolite to parent ratio", "setting": "[2]; tablet 300 mg, Day 15 (n=3)", "result": "0.094 (0.004)"}, {"measurement": "Mean (SD) metabolite to parent ratio", "setting": "[2]; tablet 400 mg, Day 1 (n=25)", "result": "0.048 (0.034)"}, {"measurement": "Mean (SD) metabolite to parent ratio", "setting": "[2]; tablet 400 mg, Day 15 (n=24)", "result": "0.117 (0.031)"}, {"measurement": "average Tmax in different cohorts", "setting": "[2]; after a single dose", "result": "6 to 10", "unit": "h"}, {"measurement": "individual Tmax range", "setting": "[2]; after a single dose", "result": "3 to 24", "unit": "h"}, {"measurement": "average accumulation ratios", "setting": "[2]; based on AUC0–last, different cohorts", "result": "2.3–5.5"}, {"measurement": "tablet formulation compared with capsule formulation", "setting": "[2]; in vivo", "result": "higher exposure and lower variability"}, {"measurement": "AUC ratio (metabolite ORM-21444 to ODM-203)", "setting": "[2]; steady state", "result": "less than 0.15"}, {"measurement": "half-life", "setting": "[2]; suggested by accumulation ratios, different cohorts", "result": "30 to 70", "unit": "h"}, {"measurement": "Cmax, geometric mean (CV %)", "setting": "[2]; tablet 200 mg, Day 1 (n=3)", "result": "1539 (9) ng/mL"}, {"measurement": "Median (min, max) Tmax", "setting": "[2]; tablet 200 mg, Day 1 (n=3)", "result": "8.0 (7.7 to 11.1) h"}, {"measurement": "Cmax, geometric mean (CV %)", "setting": "[2]; tablet 200 mg, Day 15 (n=3)", "result": "3118 (28) ng/mL"}, {"measurement": "Mean (SD) Caverage", "setting": "[2]; tablet 200 mg, Day 15 (n=3)", "result": "2560 (719) ng/mL"}, {"measurement": "Median (min, max) Tmax", "setting": "[2]; tablet 200 mg, Day 15 (n=3)", "result": "8.0 (6.0 to 11.2) h"}, {"measurement": "Cmax, geometric mean (CV %)", "setting": "[2]; tablet 300 mg, Day 1 (n=3)", "result": "2608 (46) ng/mL"}, {"measurement": "Median (min, max) Tmax", "setting": "[2]; tablet 300 mg, Day 1 (n=3)", "result": "6.0 (4.1 to 6.1) h"}, {"measurement": "Cmax, geometric mean (CV %)", "setting": "[2]; tablet 300 mg, Day 15 (n=3)", "result": "4906 (148) ng/mL"}, {"measurement": "Mean (SD) Caverage", "setting": "[2]; tablet 300 mg, Day 15 (n=3)", "result": "5652 (5460) ng/mL"}, {"measurement": "Median (min, max) Tmax", "setting": "[2]; tablet 300 mg, Day 15 (n=3)", "result": "6.1 (3.1 to 8.7) h"}, {"measurement": "Cmax, geometric mean (CV %)", "setting": "[2]; tablet 400 mg, Day 1 (n=25)", "result": "1933 (49) ng/mL"}, {"measurement": "Median (min, max) Tmax", "setting": "[2]; tablet 400 mg, Day 1 (n=25)", "result": "6.3 (3.1 to 24.7) h"}, {"measurement": "Cmax, geometric mean (CV %)", "setting": "[2]; tablet 400 mg, Day 15 (n=24)", "result": "9070 (81) ng/mL"}, {"measurement": "Mean (SD) Caverage", "setting": "[2]; tablet 400 mg, Day 15 (n=24)", "result": "8928 (5148) ng/mL"}, {"measurement": "Median (min, max) Tmax", "setting": "[2]; tablet 400 mg, Day 15 (n=24)", "result": "6.0 (0.0 to 23.3) h"}]}
